Measured values pooled from the literature.
Each line is one published result; the experiments were not run side by side.
Target: Serine/threonine-protein kinase MARK2 (MARK2, Homo sapiens, UniProt Q7KZI7)
Observed: enzyme activity
Mode: inhibitor

`CC(C)(C)c1nc2c(s1)c1nc(N)ncc1c1ccc(NS(=O)(=O)c3c(F)cccc3F)c(F)c12` gave a remaining activity of 92% (radiometric; 1 µM).
`Cc1sc(C(=O)NC2COC2)cc1-n1cc(NC(=O)Nc2c(F)cccc2Cl)cn1` gave a remaining activity of 99.8% (10 µM).
The remaining activity of `Cc1nn(CC(F)(F)F)cc1Nc1ncc(C2CC2)c(NCCc2c[nH]cn2)n1` is reported as 90% (radiometric; 1 µM).
`COc1cc(Nc2cnc(C#N)c(O[C@H](C)CN(C)C)n2)ncc1-c1cnn(C)c1` has a remaining activity of 111% (radiometric; 1 µM).
`Cc1nn(CC(F)(F)F)cc1Nc1ncc(Br)c(NCc2ccc(S(N)(=O)=O)cc2)n1` gave a remaining activity of 89% (radiometric; 1 µM).
`O=C(Nc1cnn(-c2csc(C(=O)NC3COC3)c2)c1)Nc1c(F)cccc1Cl` gave a remaining activity of 90.7% (5 µM).
For `Cc1nn(CC(F)(F)F)cc1Nc1ncc(Br)c(NCCCNC(=O)C2CCC2)n1`, the remaining activity was 19% (radiometric; 1 µM).
`CC(C)(C)c1nc(-c2cccc(NS(=O)(=O)c3c(F)cccc3F)c2F)c(-c2ccnc(N)n2)s1` has a remaining activity of 94% (radiometric; 1 µM).
`NS(=O)(=O)c1ccc(CNc2nc(Nc3cccc(NC(=O)N4CCCC4)c3)ncc2Br)cc1` gave a remaining activity of 57% (radiometric; 1 µM).
For `Cn1c(=O)n(-c2ccc(C(C)(C)C#N)cc2)c2c3cc(-c4cnc5ccccc5c4)ccc3ncc21`, the remaining activity was 86% (10 µM).
`CCCOc1ccc(OC)c(F)c1C(=O)c1ccc(C(=O)N[C@@H]2CNC[C@H]2NC(=O)c2ccc3[nH]ncc3c2)cc1` gave a remaining activity of 33% (10 µM).
For `Oc1cccc(-c2nc(N3CCOCC3)c3oc4ncccc4c3n2)c1`, the remaining activity was 107% (10 µM).
With `CN1CCc2cc(Nc3ncc(C4CC4)c(NCCCNC(=O)C4CCC4)n3)ccc2C1` the remaining activity was 3% (radiometric; 1 µM).
`CCN(CC)c1ccc(C2=NNC(=O)CC2C)cc1[N+](=O)[O-]` (centres unmarked) has a remaining activity of 90% (10 µM).
With `COc1cc(Cl)c(C(=O)N[C@@H](CN[C@H]2CC[C@@H](N)CC2)Cc2ccc(C#N)cc2)cc1-c1ccc(CN[C@H](C)c2ccc(C)cc2)o1` the remaining activity was 98% (1 µM).
`Cc1cnc(NC2CCOCC2)nc1-n1cnc(C(=O)NC(CN)c2cc(F)cc(Cl)c2)c1` (centres unmarked) has a remaining activity of 45% (radiometric; 1 µM).
For `CC(C)(O)[C@H]1CC[C@H](Nc2ccc3ncc(-c4cccc(C(F)(F)F)c4)n3n2)CC1`, the remaining activity was 101% (1 µM).
